Measurements taken from article PMC9394215 (Journal for Immunotherapy of Cancer, 2022).

How the values were obtained:
human CD39 = target: T1, human CD39 (Homo sapiens, UniProt P49961); type: biochemical
T1 sequence (P49961 1-510): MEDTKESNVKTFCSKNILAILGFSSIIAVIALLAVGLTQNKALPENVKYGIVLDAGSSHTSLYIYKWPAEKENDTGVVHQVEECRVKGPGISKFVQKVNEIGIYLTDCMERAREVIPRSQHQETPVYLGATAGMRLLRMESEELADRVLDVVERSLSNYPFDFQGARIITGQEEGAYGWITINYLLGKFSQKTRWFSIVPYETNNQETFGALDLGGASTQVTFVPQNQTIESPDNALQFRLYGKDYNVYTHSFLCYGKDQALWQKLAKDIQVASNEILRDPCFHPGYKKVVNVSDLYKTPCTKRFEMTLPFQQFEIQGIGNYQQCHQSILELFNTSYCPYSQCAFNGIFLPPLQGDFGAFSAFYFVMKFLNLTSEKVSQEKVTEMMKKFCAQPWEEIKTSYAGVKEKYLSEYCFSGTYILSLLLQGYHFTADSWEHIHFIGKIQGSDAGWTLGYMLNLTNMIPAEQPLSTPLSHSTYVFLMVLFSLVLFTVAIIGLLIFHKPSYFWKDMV
How it was run: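 CD39 came from human umbilical cord membranes (50.0 ng protein per well). Substrate was 50 µM ATP in 10 mM HEPES, 2 mM CaCl2, 1 mM MgCl2, pH 7.4, with ≤2% DMSO. Enzyme and test compound were preincubated 5 min at 37°C; reaction ran 15 min at 37°C. Malachite green/molybdate was added and A600 read after 20 min at 25°C, minus a heat-denatured enzyme blank. Screening was at 10 µM; curves spanned 0.1–300 µM; n=3.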

NTPDase2 = target: T2, NTPDase2 (Homo sapiens, UniProt Q9Y5L3); experiment: Malachite green assay, NTPDase2 in COS-7 cell membranes; type: biochemical
T2 sequence (Q9Y5L3 1-495): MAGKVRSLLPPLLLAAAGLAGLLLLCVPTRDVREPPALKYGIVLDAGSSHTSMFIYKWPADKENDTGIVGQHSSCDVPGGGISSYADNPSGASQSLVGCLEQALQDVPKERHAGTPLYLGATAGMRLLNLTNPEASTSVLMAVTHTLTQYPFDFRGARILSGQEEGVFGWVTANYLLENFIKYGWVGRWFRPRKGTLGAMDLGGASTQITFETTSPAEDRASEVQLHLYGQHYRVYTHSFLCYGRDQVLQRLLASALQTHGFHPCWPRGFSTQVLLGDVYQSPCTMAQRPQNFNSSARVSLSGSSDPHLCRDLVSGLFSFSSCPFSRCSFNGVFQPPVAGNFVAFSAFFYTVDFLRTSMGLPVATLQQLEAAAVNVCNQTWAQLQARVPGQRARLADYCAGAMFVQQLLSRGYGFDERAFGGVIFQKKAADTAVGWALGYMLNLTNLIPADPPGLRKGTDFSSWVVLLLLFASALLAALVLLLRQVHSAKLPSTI
How it was run: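 Human NTPDase2, -3 or -8 was expressed in COS-7 membranes (ca. 100 ng protein, adjusted for 10–20% substrate conversion). Enzyme was preincubated 5 min at 37°C with test compound (50 µM single point, or 0.1–300 µM for curves). It was then incubated 15 min at 37°C with 100 µM ATP in HEPES/CaCl2/MgCl2, pH 7.4, ≤2% DMSO. Malachite green absorbance at 600 nm was corrected by a denatured-enzyme blank; n=3.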

CD38 = target: T3, CD38 (Homo sapiens, UniProt P28907); experiment: CD38 assay; type: biochemical
T3 sequence (P28907 43-300 limits assumed): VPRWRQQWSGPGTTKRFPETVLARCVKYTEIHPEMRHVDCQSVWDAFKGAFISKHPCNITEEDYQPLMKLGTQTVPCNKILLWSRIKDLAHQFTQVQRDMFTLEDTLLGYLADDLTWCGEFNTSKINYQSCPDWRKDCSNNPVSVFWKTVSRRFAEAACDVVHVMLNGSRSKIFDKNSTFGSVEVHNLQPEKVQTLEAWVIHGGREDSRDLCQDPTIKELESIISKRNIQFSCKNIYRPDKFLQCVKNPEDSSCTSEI
How it was run: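 Either CD38 (5 ng) or NPP5 (250 ng) was mixed with 50 µM test compound and 100 µM NAD+ as substrate. For CD38 the reaction buffer was 10 mM HEPES, pH 7.4.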

TNBC (MDA-MB-231) cells = experiment: Extracellular eATP hydrolysis on live TNBC cells; type: cell-based, human; settings: 1, 10, 100 µM, significant at 10 µM, 20 µM eATP
melanoma (MaMel65) cells = experiment: Extracellular eATP hydrolysis on live melanoma cells; type: cell-based, human; settings: 1, 10, 100 µM, significant at 10 µM, 20 µM eATP
[1] = cited from earlier work
[2] = read-out: % inhibition at 50 µM

Cc1cc(Nc2ncc(Cl)c(Nc3ccccc3S(=O)(=O)C(C)C)n2)c(OC(C)C)cc1C1CCNCC1 [ceritinib, Ceritinib]
IC50 (human CD39): 11.3 ± 0.8 µM | inhibition at 10 µM (human CD39; read-out: inhibition of human CD39): > 50% | IC50 (NTPDase2): > 50 µM | inhibition at 50 µM (NTPDase2; [2]): -8% | IC50 (CD38): > 50 µM | inhibition at 50 µM (CD38; [2]): 19% | inhibition of hydrolysis of eATP added to live cells (TNBC (MDA-MB-231) cells): concentration-dependent inhibition | inhibition of hydrolysis of eATP added to live cells (melanoma (MaMel65) cells): concentration-dependent inhibition | metabolic stability [1]: metabolically highly stable
